Data on four molecules can be found in ChEMBL document CHEMBL3792341, “Substituted quinazolinones as kinase inhibitors endowed with anti-fibrotic properties” (Eur J Med Chem, 2016).

Data set [1] can be described thus: Cytotoxicity against human HSC cells assessed as cell viability at 1 uM after 72 hrs by MTT assay. Format: cell-based. The gist of the method:
(§1)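 MTT viability in primary human HSCs or ISEMFs seeded at 2 × 10³ cells/well. Cells were exposed to compound for 72 h, then to MTT 0.50 mg/ml for 4 h. Viability is expressed as % of the respective untreated cells. Triplicate per isolated cell batch.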

In data set [2] the target is Fibroblast growth factor receptor 1 (Homo sapiens) (UniProt P11362). In words: Inhibition of human FGFR1 using myelin basic protein as substrate at 1 uM measured after 20 mins at 30 degC by liquid scintillation counting method in presence of [gamma-32P]-ATP.
Chain of Fibroblast growth factor receptor 1 (Homo sapiens) (P11362 22-822 limits assumed): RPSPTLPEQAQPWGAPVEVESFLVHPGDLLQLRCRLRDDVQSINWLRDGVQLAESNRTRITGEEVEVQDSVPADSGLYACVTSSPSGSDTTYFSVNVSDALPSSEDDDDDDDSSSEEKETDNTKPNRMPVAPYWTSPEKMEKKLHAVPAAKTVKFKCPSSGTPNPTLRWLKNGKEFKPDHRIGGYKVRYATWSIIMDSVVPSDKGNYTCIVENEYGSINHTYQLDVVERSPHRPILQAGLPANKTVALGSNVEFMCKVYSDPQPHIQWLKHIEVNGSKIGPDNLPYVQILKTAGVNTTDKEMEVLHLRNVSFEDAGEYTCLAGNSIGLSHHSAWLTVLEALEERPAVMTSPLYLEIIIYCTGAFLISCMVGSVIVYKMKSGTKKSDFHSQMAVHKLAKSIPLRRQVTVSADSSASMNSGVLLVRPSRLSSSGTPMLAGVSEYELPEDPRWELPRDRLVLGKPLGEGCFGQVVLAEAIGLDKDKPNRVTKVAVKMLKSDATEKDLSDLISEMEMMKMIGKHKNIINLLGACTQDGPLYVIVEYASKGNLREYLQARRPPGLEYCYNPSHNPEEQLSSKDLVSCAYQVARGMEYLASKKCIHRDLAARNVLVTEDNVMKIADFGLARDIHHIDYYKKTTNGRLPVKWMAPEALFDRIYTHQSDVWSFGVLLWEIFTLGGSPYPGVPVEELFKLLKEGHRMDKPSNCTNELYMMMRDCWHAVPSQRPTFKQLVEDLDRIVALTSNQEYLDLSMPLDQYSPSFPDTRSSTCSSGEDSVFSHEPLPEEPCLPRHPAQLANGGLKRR
Data set [3] in a line: Reduction of COL1A1 mRNA expression in healthy human ISEMF at 1 uM by RT-PCR analysis. Format: functional. The gist of the method:
(§2)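 HSCs or ISEMFs were treated with compound for 24 h. Total RNA was extracted and DNase I-treated, then used for quantitative PCR of the target transcript. Values were normalized to 18S rRNA and relative change was calculated by the ΔΔCT method. Triplicate per isolated cell batch.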

Data set [4] can be described thus: Cytotoxicity against healthy human ISEMF assessed as cell viability at 1 uM after 72 hrs by MTT assay. The gist of the method: as §1
In general terms: Formazan colour is commonly taken as a measure of viable cells.

The target of data set [5] is Tyrosine-protein kinase ABL1 (Homo sapiens) (UniProt P00519). In words: Inhibition of human Abl1 using myelin basic protein as substrate at 1 uM measured after 20 mins at 30 degC by liquid scintillation counting method in presence of [gamma-32P]-ATP.
Chain of Tyrosine-protein kinase ABL1 (Homo sapiens) (P00519 whole entry): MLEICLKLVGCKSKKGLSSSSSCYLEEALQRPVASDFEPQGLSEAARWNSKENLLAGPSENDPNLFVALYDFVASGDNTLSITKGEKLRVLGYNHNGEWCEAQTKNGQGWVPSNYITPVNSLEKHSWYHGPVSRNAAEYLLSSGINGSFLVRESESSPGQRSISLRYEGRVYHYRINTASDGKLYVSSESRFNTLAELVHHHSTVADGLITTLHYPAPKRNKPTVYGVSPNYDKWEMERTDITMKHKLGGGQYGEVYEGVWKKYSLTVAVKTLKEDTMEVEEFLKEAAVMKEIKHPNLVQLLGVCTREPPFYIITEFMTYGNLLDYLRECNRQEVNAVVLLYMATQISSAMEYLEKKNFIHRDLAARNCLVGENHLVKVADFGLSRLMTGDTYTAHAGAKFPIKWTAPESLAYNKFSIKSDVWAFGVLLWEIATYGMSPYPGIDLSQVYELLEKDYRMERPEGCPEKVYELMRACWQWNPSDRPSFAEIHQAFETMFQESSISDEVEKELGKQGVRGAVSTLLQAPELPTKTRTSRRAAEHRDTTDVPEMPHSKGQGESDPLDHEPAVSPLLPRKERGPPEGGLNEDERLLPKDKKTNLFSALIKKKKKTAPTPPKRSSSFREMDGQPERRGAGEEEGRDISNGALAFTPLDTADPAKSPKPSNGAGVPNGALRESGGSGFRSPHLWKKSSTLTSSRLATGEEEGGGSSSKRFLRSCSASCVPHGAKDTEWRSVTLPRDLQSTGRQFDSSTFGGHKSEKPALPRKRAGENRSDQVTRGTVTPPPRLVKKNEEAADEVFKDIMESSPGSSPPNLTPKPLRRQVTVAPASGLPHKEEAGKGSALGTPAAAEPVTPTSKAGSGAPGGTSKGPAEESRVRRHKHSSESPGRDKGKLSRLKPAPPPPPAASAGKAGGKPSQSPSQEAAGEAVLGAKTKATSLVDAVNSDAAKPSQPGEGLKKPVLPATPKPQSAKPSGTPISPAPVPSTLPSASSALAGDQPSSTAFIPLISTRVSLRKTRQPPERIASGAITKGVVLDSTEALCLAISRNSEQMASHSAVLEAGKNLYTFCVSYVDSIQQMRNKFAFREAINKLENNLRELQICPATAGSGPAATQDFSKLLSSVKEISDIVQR
Data set [6] concerns the target Proto-oncogene tyrosine-protein kinase Src (Homo sapiens) (UniProt P12931). In words: Inhibition of human Src using myelin basic protein as substrate at 1 uM measured after 20 mins at 30 degC by liquid scintillation counting method in presence of [gamma-32P]-ATP.
Data set [7] addresses Serine/threonine-protein kinase mTOR (Homo sapiens) (UniProt P42345). Description: Inhibition of human mTOR using PHAS-1 as substrate at 1 uM measured after 20 mins at 30 degC by liquid scintillation counting method in presence of [gamma-32P]-ATP.
The species entered for data set [8] is Homo sapiens. Description: Inhibition of human PI3K using phosphatidylinositol 4,5-diphosphate as substrate at 1 uM measured after 20 mins at 30 degC by liquid scintillation counting method in presence of [gamma-32P]-ATP.
The target in data set [9] is T1, MAP kinase p38 (Homo sapiens) (UniProt O15264+Q15759+Q16539+P53778). Description: Inhibition of p38 MAPK phosphorylation in human HSC cells at 1 uM after 4 hrs by western blotting analysis. Format: cell-based. A digest of the protocol:
(§3)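 Primary human cells were treated with compound for 4 h. Lysates were made in RIPA buffer with phosphatase and protease inhibitors and cleared by centrifugation. Proteins were run on 10% SDS-PAGE and blotted to nitrocellulose. Blots were probed for phospho-p38 MAPK with an HRP secondary and ECL detection, then reprobed for total p38 MAPK as loading control. Duplicate experiments.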

Data set [10] has as its target Vascular endothelial growth factor receptor 2 (Homo sapiens) (UniProt P35968). In words: Inhibition of human KDR using […] as substrate at 1 uM measured after 20 mins at 30 degC by liquid scintillation counting method in presence of [gamma-32P]-ATP.
A short description of data set [11]: Cytotoxicity against crohn's disease patient isolated ISEMF assessed as cell viability at 1 uM after 72 hrs by MTT assay. To be noted: human. A digest of the protocol:
as §1

Data set [12] concerns the target Platelet-derived growth factor receptor beta (Homo sapiens) (UniProt P09619). Description: Inhibition of human PDGFR-beta at 1 uM measured after 20 mins at 30 degC by liquid scintillation counting method in presence of [gamma-32P]-ATP.
Data set [13] can be described thus: Reduction of COL1A1 mRNA expression in crohn's disease patient isolated ISEMF at 1 uM by RT-PCR analysis. Format: functional. To be noted: Homo sapiens. A digest of the protocol: as §2
Data set [14] can be described thus: Reduction of COL1A1 mRNA expression in healthy human HSC cells at 1 uM by RT-PCR analysis. Format: functional, cell-based. A digest of the protocol: as §2
Data set [15] has as its target T1, MAP kinase p38 (Homo sapiens). In words: Inhibition of p38 MAPK phosphorylation in crohn's disease patient isolated ISEMF at 1 uM after 4 hrs by western blotting analysis. The gist of the method:
as §3
Background: A western blot detects proteins with antibodies after separation by electrophoresis.

Data set [16] has as its system HSC. Description: Antiproliferative activity against VEGF induced human HSC cells at 1 uM after 72 hrs by carboxyfluorescein diacetate succinimidyl ester dye-based FACS flow cytometric method. Format: functional, cell-based. A digest of the protocol:
(§4)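 Primary human HSCs (from collagenase/pronase digests of non-pathological liver, Percoll gradient) or ISEMFs (from collagenase-digested gut biopsies, CD90-checked) were CFSE-loaded for 10 min at 37 °C in PBS with 0.1% BSA. Loading was quenched with 5 volumes of ice-cold medium. After 16 h, cells were washed and given compound plus 1 ng/ml VEGF for 72 h. Read-out was dye partitioning by flow cytometry, as % CFSE-positive cells. Duplicate per cell batch; mean ± SE.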
On the technique in general: In flow cytometry, cells or beads pass a laser one at a time.

Data set [17] is filed under the species Homo sapiens. Description: Antiproliferative activity against VEGF induced crohn's disease patient isolated ISEMF at 1 uM after 72 hrs by carboxyfluorescein diacetate succinimidyl ester dye-based FACS flow cytometric method. Format: functional. The gist of the method: as §4
The species entered for data set [18] is Homo sapiens. Description: Antiproliferative activity against VEGF induced healthy human ISEMF at 1 uM after 72 hrs by carboxyfluorescein diacetate succinimidyl ester dye-based FACS flow cytometric method. Format: functional. A digest of the protocol: as §4
Data set [19] is described as follows: Reduction of TIMP1 mRNA expression in crohn's disease patient isolated ISEMF at 1 uM by RT-PCR analysis. Format: functional. The conditions noted are these: Homo sapiens. The gist of the method:
as §2

A short description of data set [20]: Reduction of TIMP1 mRNA expression in healthy human ISEMF at 1 uM by RT-PCR analysis. Format: functional. The gist of the method:
as §2

The nature of data set [21]: Reduction of FN1 mRNA expression in crohn's disease patient isolated ISEMF at 1 uM by RT-PCR analysis. Format: functional. To be noted: Homo sapiens. The gist of the method:
as §2

A short description of data set [22]: Reduction of FN1 mRNA expression in human HSC cells at 1 uM by RT-PCR analysis. Format: functional, cell-based. The gist of the method:
as §2

Data set [23] in a line: Reduction of FN1 mRNA expression in healthy human ISEMF at 1 uM by RT-PCR analysis. Format: functional. A digest of the protocol:
as §2

Data set [24] is described as follows: Reduction of TIMP1 mRNA expression in human HSC cells at 1 uM by RT-PCR analysis. Format: functional, cell-based. A digest of the protocol: as §2

Activity calls are given as the source filed them. The rule behind the calls is not given here.

Chain of Proto-oncogene tyrosine-protein kinase Src (Homo sapiens) (P12931 2-536 limits assumed): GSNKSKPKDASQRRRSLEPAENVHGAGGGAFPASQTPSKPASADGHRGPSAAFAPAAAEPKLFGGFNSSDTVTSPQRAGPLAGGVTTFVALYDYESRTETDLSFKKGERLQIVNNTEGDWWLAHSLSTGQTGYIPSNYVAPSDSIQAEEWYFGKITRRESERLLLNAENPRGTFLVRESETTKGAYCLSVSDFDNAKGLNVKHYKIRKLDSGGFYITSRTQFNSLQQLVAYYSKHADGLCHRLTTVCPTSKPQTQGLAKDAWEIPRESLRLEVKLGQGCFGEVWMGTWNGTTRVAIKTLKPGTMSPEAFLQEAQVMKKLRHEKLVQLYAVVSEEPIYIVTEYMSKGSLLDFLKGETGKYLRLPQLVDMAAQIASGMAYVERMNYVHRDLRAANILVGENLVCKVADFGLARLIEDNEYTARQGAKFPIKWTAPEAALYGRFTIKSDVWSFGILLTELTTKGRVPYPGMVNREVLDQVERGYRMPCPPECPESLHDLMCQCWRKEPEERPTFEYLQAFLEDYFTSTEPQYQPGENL
Chain of Vascular endothelial growth factor receptor 2 (Homo sapiens) (P35968 whole entry): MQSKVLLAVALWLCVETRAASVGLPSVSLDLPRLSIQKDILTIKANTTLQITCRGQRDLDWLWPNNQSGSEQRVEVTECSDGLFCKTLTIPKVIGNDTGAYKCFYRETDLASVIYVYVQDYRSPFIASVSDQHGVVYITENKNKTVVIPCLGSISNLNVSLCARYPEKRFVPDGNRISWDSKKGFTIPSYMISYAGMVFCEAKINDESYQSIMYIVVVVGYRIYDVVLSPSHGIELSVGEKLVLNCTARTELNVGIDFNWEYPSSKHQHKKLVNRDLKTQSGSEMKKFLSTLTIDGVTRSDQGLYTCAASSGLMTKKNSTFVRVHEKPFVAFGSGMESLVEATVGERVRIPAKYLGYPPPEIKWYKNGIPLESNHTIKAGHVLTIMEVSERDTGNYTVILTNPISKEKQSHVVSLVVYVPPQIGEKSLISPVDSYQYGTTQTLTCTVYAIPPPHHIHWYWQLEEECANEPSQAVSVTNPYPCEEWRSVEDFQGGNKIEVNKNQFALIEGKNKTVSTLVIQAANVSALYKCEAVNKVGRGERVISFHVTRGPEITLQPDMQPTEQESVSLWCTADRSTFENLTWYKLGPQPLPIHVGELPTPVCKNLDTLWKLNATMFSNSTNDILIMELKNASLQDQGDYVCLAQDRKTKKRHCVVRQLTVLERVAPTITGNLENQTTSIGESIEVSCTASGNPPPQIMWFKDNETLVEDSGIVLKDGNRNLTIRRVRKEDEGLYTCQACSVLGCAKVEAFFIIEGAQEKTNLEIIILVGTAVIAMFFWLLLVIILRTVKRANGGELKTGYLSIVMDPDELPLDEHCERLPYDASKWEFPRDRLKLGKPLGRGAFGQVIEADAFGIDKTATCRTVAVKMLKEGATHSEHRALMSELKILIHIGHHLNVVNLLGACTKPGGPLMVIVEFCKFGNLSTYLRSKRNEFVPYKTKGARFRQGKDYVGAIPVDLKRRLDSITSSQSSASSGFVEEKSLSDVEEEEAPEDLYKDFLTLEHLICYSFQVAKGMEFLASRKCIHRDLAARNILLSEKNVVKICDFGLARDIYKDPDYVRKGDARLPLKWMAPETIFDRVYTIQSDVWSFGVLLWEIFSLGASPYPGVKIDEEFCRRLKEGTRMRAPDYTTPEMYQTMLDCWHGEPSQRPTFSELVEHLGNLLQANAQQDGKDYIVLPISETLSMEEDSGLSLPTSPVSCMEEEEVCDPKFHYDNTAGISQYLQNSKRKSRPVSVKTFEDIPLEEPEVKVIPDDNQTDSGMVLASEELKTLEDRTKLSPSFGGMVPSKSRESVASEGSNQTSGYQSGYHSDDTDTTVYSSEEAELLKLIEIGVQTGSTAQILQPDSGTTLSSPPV
Chain of Platelet-derived growth factor receptor beta (Homo sapiens) (P09619 whole entry): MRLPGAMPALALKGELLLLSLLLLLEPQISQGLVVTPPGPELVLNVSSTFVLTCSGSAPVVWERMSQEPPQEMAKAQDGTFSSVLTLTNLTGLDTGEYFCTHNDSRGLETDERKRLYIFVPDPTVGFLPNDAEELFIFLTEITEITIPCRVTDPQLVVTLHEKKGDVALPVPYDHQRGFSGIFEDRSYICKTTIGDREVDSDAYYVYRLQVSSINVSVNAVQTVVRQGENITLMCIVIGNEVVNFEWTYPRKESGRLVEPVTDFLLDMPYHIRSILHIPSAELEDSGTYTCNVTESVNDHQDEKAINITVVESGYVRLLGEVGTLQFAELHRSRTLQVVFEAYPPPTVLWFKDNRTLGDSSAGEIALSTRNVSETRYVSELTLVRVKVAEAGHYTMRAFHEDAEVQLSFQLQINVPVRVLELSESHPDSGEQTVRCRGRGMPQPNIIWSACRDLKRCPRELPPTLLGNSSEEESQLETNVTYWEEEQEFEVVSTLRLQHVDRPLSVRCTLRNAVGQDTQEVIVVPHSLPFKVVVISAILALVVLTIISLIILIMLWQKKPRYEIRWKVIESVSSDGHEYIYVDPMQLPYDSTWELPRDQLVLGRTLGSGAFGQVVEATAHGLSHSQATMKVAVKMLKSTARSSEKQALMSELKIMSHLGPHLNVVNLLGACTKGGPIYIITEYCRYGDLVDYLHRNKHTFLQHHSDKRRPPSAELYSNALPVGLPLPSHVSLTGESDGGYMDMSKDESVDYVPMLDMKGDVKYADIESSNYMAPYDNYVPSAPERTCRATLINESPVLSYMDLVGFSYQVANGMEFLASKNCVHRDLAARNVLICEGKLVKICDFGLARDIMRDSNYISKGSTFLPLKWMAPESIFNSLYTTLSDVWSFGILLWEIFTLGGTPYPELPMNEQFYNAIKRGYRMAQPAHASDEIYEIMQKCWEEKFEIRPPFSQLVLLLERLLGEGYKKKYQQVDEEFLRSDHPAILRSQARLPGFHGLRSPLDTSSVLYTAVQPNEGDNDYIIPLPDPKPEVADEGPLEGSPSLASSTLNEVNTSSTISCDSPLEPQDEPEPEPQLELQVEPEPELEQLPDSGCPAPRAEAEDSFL

For the molecule `O=C(Cn1cnc2cc3c(cc2c1=O)OCCO3)c1cccc(Br)c1`, the Activity entry in [1], in data set [4] and in data set [11] was “Non-toxic” throughout. Further, the inhibition (as a rule, the drop in the measured response relative to a control, in per cent) in data set [2] turned out to be 18%; in [5], 0%; in [6], 0%; in data set [7], 2%; in [8] it was 35%; in data set [10] it was 36%. In data set [12], the inhibition came to 4%. Besides, the outcome in data set [3], in data set [13] and in data set [14] was Active. In addition, the inhibition result in data set [9] and in data set [15] was “Active” in each case.

Consider `COc1cc2ncn(CC(O)c3ccc(Br)cc3)c(=O)c2cc1OC` (stereo unspecified), for which the Activity result in data set [1], in data set [4] and in data set [11] was “Non-toxic” throughout. Also, the inhibition in [2] worked out at 8%; in [5] it was 0%; in data set [6] it was 0%; in data set [7], 33%; in [8] it was 5%; in data set [10], 44%. Further, in data set [12], the inhibition amounted to 0%. Further, the result in data set [3], in data set [16], in [17], in [18], in [13] and in [14] was Active. Besides, the inhibition result in [9] and in data set [15] was “Active” throughout.

Consider `O=c1c2cc3c(cc2ncn1Cc1ccc(Br)cc1)OCO3`, for which the Activity result in [1], in data set [4] and in data set [11] was “Non-toxic” each time. In addition, the inhibition in [2] is 1%; in [5], 0%; in data set [6], 0%; in [7], 17%; in data set [8], 7%; in [10], 27%. In addition, in [12], the inhibition is 45%. Also, the result in [19], in [3], in data set [20], in data set [21], in [22] and in data set [23] was inactive. The result in [13], in data set [14] and in data set [24] was inactive. The outcome in [16], in data set [17] and in data set [18] was Active.

As for `COc1cc2ncn(Cc3cccnc3Br)c(=O)c2cc1OC`, the Activity entry in data set [1], in data set [4] and in data set [11] was “Non-toxic” throughout. Also, the inhibition is 13% in data set [2]; 0% in [5]; 3% in data set [6]; 30% in data set [7]; 25% in data set [8]; 24% in data set [10]. In addition, the inhibition in data set [12] turned out to be 37%. For the same molecule, the result in data set [19], in data set [21], in data set [22], in data set [16], in [17] and in data set [18] was Active. Besides, the outcome in data set [24] was Active. For the same molecule, the result in data set [20] and in data set [23] was inactive. Also, the inhibition entry in [9] and in [15] was “Active” throughout.
